Data: ChEMBL document CHEMBL1158563, “Identification of benzimidazole-based inhibitors of the mitogen activated kinase-5 signaling pathway” (2010)

Tests used:
CCRF-CEM = assay: Cytotoxicity against human CCRF-CEM cells at 10 uM assessed as cell growth relative to control; format: functional; conditions: read-out: Activity
HL-60(TB) = assay: Cytotoxicity against human HL-60(TB) cells at 10 uM assessed as cell growth relative to control; format: functional; conditions: read-out: Activity
K562 = assay: Cytotoxicity against human K562 cells at 10 uM assessed as cell growth relative to control; format: functional; conditions: read-out: Activity
MOLT-4 = assay: Cytotoxicity against human MOLT4 cells at 10 uM assessed as cell growth relative to control; format: functional; conditions: read-out: Activity
[1] = Cytotoxicity against human […] cells at 10 uM assessed as cell growth relative to control; format: functional; conditions: read-out: Activity
SR = assay: Cytotoxicity against human SR cells at 10 uM assessed as cell growth relative to control; format: functional; conditions: read-out: Activity
A549 = assay: Cytotoxicity against human A549 cells at 10 uM assessed as cell growth relative to control; format: functional; conditions: read-out: Activity
EKVX = assay: Cytotoxicity against human EKVX cells at 10 uM assessed as cell growth relative to control; format: functional; conditions: read-out: Activity
HOP-62 = assay: Cytotoxicity against human HOP62 cells at 10 uM assessed as cell growth relative to control; format: functional; conditions: read-out: Activity
HOP-92 = assay: Cytotoxicity against human HOP92 cells at 10 uM assessed as cell growth relative to control; format: functional; conditions: read-out: Activity
NCI-H226 = assay: Cytotoxicity against human NCI-H226 cells at 10 uM assessed as cell growth relative to control; format: functional; conditions: read-out: Activity
NCI-H23 = assay: Cytotoxicity against human NCI-H23 cells at 10 uM assessed as cell growth relative to control; format: functional; conditions: read-out: Activity
NCI-H322M = assay: Cytotoxicity against human NCI-H322M cells at 10 uM assessed as cell growth relative to control; format: functional; conditions: read-out: Activity
NCI-H460 = assay: Cytotoxicity against human NCI-H460 cells at 10 uM assessed as cell growth relative to control; format: functional; conditions: read-out: Activity
NCI-H522 = assay: Cytotoxicity against human NCI-H522 cells at 10 uM assessed as cell growth relative to control; format: functional; conditions: read-out: Activity
COLO 205 = assay: Cytotoxicity against human COLO205 cells at 10 uM assessed as cell growth relative to control; format: functional; conditions: read-out: Activity
HCC 2998 = assay: Cytotoxicity against human HCC2998 cells at 10 uM assessed as cell growth relative to control; format: functional; conditions: read-out: Activity
HCT-116 = assay: Cytotoxicity against human HCT116 cells at 10 uM assessed as cell growth relative to control; format: functional; conditions: read-out: Activity
HCT-15 = assay: Cytotoxicity against human HCT15 cells at 10 uM assessed as cell growth relative to control; format: functional; conditions: read-out: Activity
HT-29 = assay: Cytotoxicity against human HT-29 cells at 10 uM assessed as cell growth relative to control; format: functional; conditions: read-out: Activity
KM12 = assay: Cytotoxicity against human KM12 cells at 10 uM assessed as cell growth relative to control; format: functional; conditions: read-out: Activity
SW-620 = assay: Cytotoxicity against human SW620 cells at 10 uM assessed as cell growth relative to control; format: functional; conditions: read-out: Activity
SF-268 = assay: Cytotoxicity against human SF268 cells at 10 uM assessed as cell growth relative to control; format: functional; conditions: read-out: Activity
SF-295 = assay: Cytotoxicity against human SF295 cells at 10 uM assessed as cell growth relative to control; format: functional; conditions: read-out: Activity
SF-539 = assay: Cytotoxicity against human SF539 cells at 10 uM assessed as cell growth relative to control; format: functional; conditions: read-out: Activity
SNB-19 = assay: Cytotoxicity against human SNB19 cells at 10 uM assessed as cell growth relative to control; format: functional; conditions: read-out: Activity
SNB-75 = assay: Cytotoxicity against human SNB75 cells at 10 uM assessed as cell growth relative to control; format: functional; conditions: read-out: Activity
U-251 = assay: Cytotoxicity against human U251 cells at 10 uM assessed as cell growth relative to control; format: functional; conditions: read-out: Activity
LOX IMVI = assay: Cytotoxicity against human LOXIMVI cells at 10 uM assessed as cell growth relative to control; format: functional; conditions: read-out: Activity
Malme-3M = assay: Cytotoxicity against human MALME-3M cells at 10 uM assessed as cell growth relative to control; format: functional; conditions: read-out: Activity
M14 = assay: Cytotoxicity against human M14 cells at 10 uM assessed as cell growth relative to control; format: functional; conditions: read-out: Activity
MDA-MB-435 = assay: Cytotoxicity against human MDA-MB-435 cells at 10 uM assessed as cell growth relative to control; format: functional; conditions: read-out: Activity
SK-MEL-2 = assay: Cytotoxicity against human SK-MEL-2 cells at 10 uM assessed as cell growth relative to control; format: functional; conditions: read-out: Activity
SK-MEL-28 = assay: Cytotoxicity against human SK-MEL-28 cells at 10 uM assessed as cell growth relative to control; format: functional; conditions: read-out: Activity
SK-MEL-5 = assay: Cytotoxicity against human SK-MEL-5 cells at 10 uM assessed as cell growth relative to control; format: functional; conditions: read-out: Activity
UACC-257 = assay: Cytotoxicity against human UACC257 cells at 10 uM assessed as cell growth relative to control; format: functional; conditions: read-out: Activity
UACC-62 = assay: Cytotoxicity against human UACC62 cells at 10 uM assessed as cell growth relative to control; format: functional; conditions: read-out: Activity
IGROV-1 = assay: Cytotoxicity against human IGROV1 cells at 10 uM assessed as cell growth relative to control; format: functional; conditions: read-out: Activity
OVCAR-3 = assay: Cytotoxicity against human OVCAR-3 cells at 10 uM assessed as cell growth relative to control; format: functional; conditions: read-out: Activity
OVCAR-4 = assay: Cytotoxicity against human OVCAR4 cells at 10 uM assessed as cell growth relative to control; format: functional; conditions: read-out: Activity
OVCAR-5 = assay: Cytotoxicity against human OVCAR5 cells at 10 uM assessed as cell growth relative to control; format: functional; conditions: read-out: Activity
OVCAR-8 = assay: Cytotoxicity against human OVCAR8 cells at 10 uM assessed as cell growth relative to control; format: functional; conditions: read-out: Activity
SK-OV-3 = assay: Cytotoxicity against human SKOV3 cells at 10 uM assessed as cell growth relative to control; format: functional; conditions: read-out: Activity
786-0 = assay: Cytotoxicity against human 786-0 cells at 10 uM assessed as cell growth relative to control; format: functional; conditions: read-out: Activity
A498 = assay: Cytotoxicity against human A498 cells at 10 uM assessed as cell growth relative to control; format: functional; conditions: read-out: Activity
ACHN = assay: Cytotoxicity against human ACHN cells at 10 uM assessed as cell growth relative to control; format: functional; conditions: read-out: Activity
CAKI-1 = assay: Cytotoxicity against human Caki1 cells at 10 uM assessed as cell growth relative to control; format: functional; conditions: read-out: Activity
RXF 393 = assay: Cytotoxicity against human RXF393 cells at 10 uM assessed as cell growth relative to control; format: functional; conditions: read-out: Activity
SN12C = assay: Cytotoxicity against human SN12C cells at 10 uM assessed as cell growth relative to control; format: functional; conditions: read-out: Activity
TK-10 = assay: Cytotoxicity against human TK10 cells at 10 uM assessed as cell growth relative to control; format: functional; conditions: read-out: Activity
UO-31 = assay: Cytotoxicity against human UO31 cells at 10 uM assessed as cell growth relative to control; format: functional; conditions: read-out: Activity
DU-145 = assay: Cytotoxicity against human DU145 cells at 10 uM assessed as cell growth relative to control; format: functional; conditions: read-out: Activity
MCF7 = assay: Cytotoxicity against human MCF7 cells at 10 uM assessed as cell growth relative to control; format: functional; conditions: read-out: Activity
MDA-MB-231 = assay: Cytotoxicity against human MDA-MB-231 cells at 10 uM assessed as cell growth relative to control; format: functional; conditions: read-out: Activity
[2] = Cytotoxicity against human Hs 578T cells at 10 uM assessed as cell growth relative to control; format: functional; conditions: read-out: Activity
BT-549 = assay: Cytotoxicity against human BT549 cells at 10 uM assessed as cell growth relative to control; format: functional; conditions: read-out: Activity
T47D = assay: Cytotoxicity against human T47D cells at 10 uM assessed as cell growth relative to control; format: functional; conditions: read-out: Activity
MDA-MB-468 = assay: Cytotoxicity against human MDA-MB-468 cells at 10 uM assessed as cell growth relative to control; format: functional; conditions: read-out: Activity
NCI/ADR-RES = assay: Cytotoxicity against human NCI/ADR-RES cells at 10 uM assessed as cell growth relative to control; format: functional; conditions: read-out: Activity
[3] = target: T1, Dual specificity mitogen-activated protein kinase kinase 5 (Homo sapiens) (UniProt Q13163); assay: Inhibition of EGF-induced MEK5-mediated ERK5 phosphorylation in human HEK293 cells at 10 uM treated after 30 mins EGF challenge measured after 30 mins by Western blot analysis relative to control; format: cell-based; parameters: scale not given: the % may be the effect or the level left
T1 sequence (whole entry): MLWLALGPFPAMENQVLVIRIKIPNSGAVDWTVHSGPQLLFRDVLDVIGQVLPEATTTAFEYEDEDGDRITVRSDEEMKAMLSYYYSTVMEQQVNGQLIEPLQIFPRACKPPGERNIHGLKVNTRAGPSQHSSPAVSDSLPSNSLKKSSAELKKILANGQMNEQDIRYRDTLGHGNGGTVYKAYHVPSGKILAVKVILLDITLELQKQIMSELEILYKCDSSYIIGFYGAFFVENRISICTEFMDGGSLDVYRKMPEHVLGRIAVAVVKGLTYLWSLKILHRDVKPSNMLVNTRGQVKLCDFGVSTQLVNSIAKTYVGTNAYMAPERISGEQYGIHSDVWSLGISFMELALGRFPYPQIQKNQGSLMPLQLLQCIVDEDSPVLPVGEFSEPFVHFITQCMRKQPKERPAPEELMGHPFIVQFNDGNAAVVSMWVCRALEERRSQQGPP
Method in brief: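 HEK293 cells were grown in medium with 10% heat-inactivated FBS and 0.5% penicillin/streptomycin at 37 °C, 5% CO2. They were stimulated with 50 ng/mL EGF, then given 10 µM compound (final) 30 min later, and lysed 30 min after that in 1% Triton buffer. 60 µg protein was run on 10% SDS gels and blotted for pERK1/2 (1:1000) or pERK5 (1:500).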

With `COc1cc(NCc2ccccc2)c2ncn(C(C)C)c2c1` the growth at 10 µM (CCRF-CEM) was 93.9%, the growth at 10 µM (HL-60(TB)) was 50.3% and the growth at 10 µM (K562) was 64.2%. For the same compound, the growth at 10 µM (MOLT-4) was 78.7%, the growth at 10 µM [1] was 71.5% and the growth at 10 µM (SR) was 51.7%. It also gave a growth at 10 µM (A549) of 110%, a growth at 10 µM (EKVX) of 93.9% and a growth at 10 µM (HOP-62) of 101%. The growth at 10 µM (HOP-92) was 84.5%, the growth at 10 µM (NCI-H226) was 97.1% and the growth at 10 µM (NCI-H23) was 91.1%. The growth at 10 µM (NCI-H322M) was 115%, the growth at 10 µM (NCI-H460) was 107% and the growth at 10 µM (NCI-H522) was 87%. The growth at 10 µM (COLO 205) was 118%, the growth at 10 µM (HCC 2998) was 104% and the growth at 10 µM (HCT-116) was 103%. It also gave a growth at 10 µM (HCT-15) of 97.9%, a growth at 10 µM (HT-29) of 109% and a growth at 10 µM (KM12) of 104%. The growth at 10 µM (SW-620) was 146%, the growth at 10 µM (SF-268) was 125% and the growth at 10 µM (SF-295) was 138%. For the same compound, the growth at 10 µM (SF-539) was 96.2%, the growth at 10 µM (SNB-19) was 90.7% and the growth at 10 µM (SNB-75) was 92.3%. The growth at 10 µM (U-251) was 103%, the growth at 10 µM (LOX IMVI) was 115% and the growth at 10 µM (Malme-3M) was 49.2%. For the same compound, the growth at 10 µM (M14) was 109%, the growth at 10 µM (MDA-MB-435) was 122% and the growth at 10 µM (SK-MEL-2) was 91.6%. The growth at 10 µM (SK-MEL-28) was 125%, the growth at 10 µM (SK-MEL-5) was 122% and the growth at 10 µM (UACC-257) was 105%. It also gave a growth at 10 µM (UACC-62) of 97.3%, a growth at 10 µM (IGROV-1) of 92.5% and a growth at 10 µM (OVCAR-3) of 103%. For the same compound, the growth at 10 µM (OVCAR-4) was 80.6%, the growth at 10 µM (OVCAR-5) was 97.2% and the growth at 10 µM (OVCAR-8) was 98.7%. It also gave a growth at 10 µM (SK-OV-3) of 110%, a growth at 10 µM (786-0) of 96.8% and a growth at 10 µM (A498) of 106%. For the same compound, the growth at 10 µM (ACHN) was 105%, the growth at 10 µM (CAKI-1) was 97.2% and the growth at 10 µM (RXF 393) was 91.2%. The growth at 10 µM (SN12C) was 104%, the growth at 10 µM (TK-10) was 136% and the growth at 10 µM (UO-31) was 83.2%. It also gave a growth at 10 µM (DU-145) of 136%, a growth at 10 µM (MCF7) of 5.8% and a growth at 10 µM (MDA-MB-231) of 111%. The growth at 10 µM [2] was 174%, the growth at 10 µM (BT-549) was 55.6% and the growth at 10 µM (T47D) was 80.1%. For the same compound, the growth at 10 µM (MDA-MB-468) was 36.5% and the growth at 10 µM (NCI/ADR-RES) was 96.5%.
`CCC(CO)Oc1cc(NCc2ccccc2)c2ncn(C3CCCC3)c2c1` (stereo not given) showed an Activity [3] of 132%.
